These results are taken from ChEMBL document CHEMBL4004837, “Synthesis and Characterization of Urofuranoic Acids: In Vivo Metabolism of 2-(2-Carboxyethyl)-4-methyl-5-propylfuran-3-carboxylic Acid (CMPF) and Effects on in Vitro Insulin Secretion” (J Med Chem, 2017).

For series [1], the system named is Liver. Description: Drug metabolism in CD1 mouse liver assessed as glycerol conjugate formation at 6 mg/kg, ip dosed once daily for 3 days followed by dosing of 1:1 mixtures of 2-(2-Carboxyethyl)-4-methyl-5-(1-propyl-1-13C)furan-3-carboxylic Acid and test compound on day 4 and 5 measured 1 hr post dose on day 5 by HPLC-MS analysis. In kind it is ADME, organism-based. The settings on record: in vivo. An outline of the steps: (§1)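 Mice received CMPF 6 mg/kg intraperitoneally for three days, then 1:1 labeled/unlabeled CMPF mixtures on days four and five. On day five they were euthanized 1 h post-dose, and plasma, adipose, muscle and liver were collected. Samples were analysed by HPLC-MS, with MS/MS of product ions. Metabolites were identified by the distinctive isotope patterns from the 1:1 label mixture.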

Series [2] has as its system Plasma. In words: Drug metabolism in CD1 mouse plasma assessed as diacylglycerol conjugate formation at 6 mg/kg, ip dosed once daily for 3 days followed by dosing of 1:1 mixtures of 2-(2-Carboxyethyl)-4-methyl-5-(1-propyl-1-13C)furan-3-carboxylic Acid and test compound on day 4 and 5 measured 1 hr post dose on day 5 by HPLC-MS analysis. In kind it is ADME, organism-based. To be noted: in vivo. Put shortly: (§2)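 CMPF given 6 mg/kg i.p. once daily for three days. On days four and five, 1:1 mixtures of stable-isotope-labelled and unlabelled CMPF were dosed. Mice were killed 1 h after the day-five dose. Plasma, adipose, muscle and liver were collected and analysed by HPLC-MS (MS/MS for product ions). Metabolites were identified by their distinctive isotope patterns from the labelled/unlabelled mixture.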

Series [3] is described as follows: Drug metabolism in CD1 mouse muscle assessed as loss of C2 carboxyl during fragmentation at 6 mg/kg, ip dosed once daily for 3 days followed by dosing of 1:1 mixtures of 2-(2-(Carboxy-13C)ethyl)-4-methyl-5-propylfuran-3-carboxylic-2-13C Acid and test compound on day 4 and 5 measured 1 hr post dose on day 5 by HPLC-MS analysis. The format is ADME, organism-based, Muscle tissue. To be noted: in vivo. Put shortly:
as §1

Series [4] is described as follows: Drug metabolism in CD1 mouse muscle assessed as monoacylglycerol conjugate formation at 6 mg/kg, ip dosed once daily for 3 days followed by dosing of 1:1 mixtures of 2-(2-Carboxyethyl)-4-methyl-5-propyl-(3-13C-furan)-3-13Ccarboxylateand test compound on day 4 and 5 measured 1 hr post dose on day 5 by HPLC-MS analysis. In kind it is ADME, organism-based, Muscle tissue. To be noted: in vivo. An outline of the steps: as §1

For series [5], the system named is Liver. In words: Drug metabolism in CD1 mouse liver assessed as oxidative metabolites formation at 6 mg/kg, ip dosed once daily for 3 days followed by dosing of 1:1 mixtures of 2-(2-Carboxyethyl)-4-methyl-5-(1-propyl-1-13C)furan-3-carboxylic Acid and test compound on day 4 and 5 measured 1 hr post dose on day 5 by HPLC-MS analysis. In kind it is ADME, organism-based. The settings on record: in vivo. Put shortly: as §1

Series [6] has as its system Liver. In words: Drug metabolism in CD1 mouse liver assessed as oxidative metabolites formation at 6 mg/kg, ip dosed once daily for 3 days followed by dosing of 1:1 mixtures of 2-(2-(Carboxy-13C)ethyl)-4-methyl-5-propylfuran-3-carboxylic-2-13C Acid and test compound on day 4 and 5 measured 1 hr post dose on day 5 by HPLC-MS analysis. To be noted: in vivo. In kind it is ADME, organism-based. An outline of the steps:
as §1

Series [7] is described as follows: Drug metabolism in CD1 mouse muscle assessed as monoacylglycerol conjugate formation at 6 mg/kg, ip dosed once daily for 3 days followed by dosing of 1:1 mixtures of 2-(2-(Carboxy-13C)ethyl)-4-methyl-5-propylfuran-3-carboxylic-2-13C Acid and test compound on day 4 and 5 measured 1 hr post dose on day 5 by HPLC-MS analysis. The format is ADME, organism-based, Muscle tissue. To be noted: in vivo. Put shortly:
as §1

For series [8], the target named is CYP3A4 (Homo sapiens, UniProt P08684). Description: Inhibition of human microsomal CYP3A4 at 10 uM after 3 mins by single quad LC/MS analysis. The settings on record: microsomes. In kind it is ADME.
Chain of CYP3A4 (P08684 whole entry): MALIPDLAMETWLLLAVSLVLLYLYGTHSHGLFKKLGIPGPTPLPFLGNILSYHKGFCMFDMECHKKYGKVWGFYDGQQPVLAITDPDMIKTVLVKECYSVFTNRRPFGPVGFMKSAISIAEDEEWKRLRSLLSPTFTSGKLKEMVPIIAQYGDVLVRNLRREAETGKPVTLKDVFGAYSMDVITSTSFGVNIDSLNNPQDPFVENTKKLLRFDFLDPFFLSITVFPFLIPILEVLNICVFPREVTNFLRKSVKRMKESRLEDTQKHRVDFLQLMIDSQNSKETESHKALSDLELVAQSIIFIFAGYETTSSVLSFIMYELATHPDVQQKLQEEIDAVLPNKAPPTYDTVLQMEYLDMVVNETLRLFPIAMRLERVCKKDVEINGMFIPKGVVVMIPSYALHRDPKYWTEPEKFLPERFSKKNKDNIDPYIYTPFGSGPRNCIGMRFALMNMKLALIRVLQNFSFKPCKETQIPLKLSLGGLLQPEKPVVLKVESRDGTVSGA
A short description of series [9]: Drug metabolism in CD1 mouse adipose assessed as glycerol conjugate formation at 6 mg/kg, ip dosed once daily for 3 days followed by dosing of 1:1 mixtures of 2-(2-(Carboxy-13C)ethyl)-4-methyl-5-propylfuran-3-carboxylic-2-13C Acid and test compound on day 4 and 5 measured 1 hr post dose on day 5 by HPLC-MS analysis. In kind it is ADME, organism-based, Adipose tissue. To be noted: in vivo. Put shortly:
as §1

For series [10], the system named is Plasma. Description: Drug metabolism in CD1 mouse plasma assessed as glycerol conjugate formation at 6 mg/kg, ip dosed once daily for 3 days followed by dosing of 1:1 mixtures of 2-(2-Carboxyethyl)-4-methyl-5-propyl-(3-13C-furan)-3-13Ccarboxylateand test compound on day 4 and 5 measured 1 hr post dose on day 5 by HPLC-MS analysis. The format is ADME, organism-based. To be noted: in vivo. Put shortly: as §2

The test system of series [11] is Plasma. In words: Drug metabolism in CD1 mouse plasma assessed as loss of C2 carboxyl during fragmentation at 6 mg/kg, ip dosed once daily for 3 days followed by dosing of 1:1 mixtures of 2-(2-(Carboxy-13C)ethyl)-4-methyl-5-propylfuran-3-carboxylic-2-13C Acid and test compound on day 4 and 5 measured 1 hr post dose on day 5 by HPLC-MS analysis. The format is ADME, organism-based. To be noted: in vivo. An outline of the steps: as §2

Series [12] can be described thus: Drug metabolism in CD1 mouse adipose assessed as loss of C2 carboxyl during fragmentation at 6 mg/kg, ip dosed once daily for 3 days followed by dosing of 1:1 mixtures of 2-(2-Carboxyethyl)-4-methyl-5-propyl-(3-13C-furan)-3-13Ccarboxylate and test compound on day 4 and 5 measured 1 hr post dose on day 5 by HPLC-MS analysis. The format is ADME, organism-based, Adipose tissue. To be noted: in vivo. Put shortly: as §1

The target of series [13] is CYP2D6 (Homo sapiens, UniProt P10635). Description: Inhibition of human microsomal CYP2D6 at 10 uM after 3 mins by single quad LC/MS analysis. The format is ADME. To be noted: microsomes.
Chain of CYP2D6 (P10635 whole entry): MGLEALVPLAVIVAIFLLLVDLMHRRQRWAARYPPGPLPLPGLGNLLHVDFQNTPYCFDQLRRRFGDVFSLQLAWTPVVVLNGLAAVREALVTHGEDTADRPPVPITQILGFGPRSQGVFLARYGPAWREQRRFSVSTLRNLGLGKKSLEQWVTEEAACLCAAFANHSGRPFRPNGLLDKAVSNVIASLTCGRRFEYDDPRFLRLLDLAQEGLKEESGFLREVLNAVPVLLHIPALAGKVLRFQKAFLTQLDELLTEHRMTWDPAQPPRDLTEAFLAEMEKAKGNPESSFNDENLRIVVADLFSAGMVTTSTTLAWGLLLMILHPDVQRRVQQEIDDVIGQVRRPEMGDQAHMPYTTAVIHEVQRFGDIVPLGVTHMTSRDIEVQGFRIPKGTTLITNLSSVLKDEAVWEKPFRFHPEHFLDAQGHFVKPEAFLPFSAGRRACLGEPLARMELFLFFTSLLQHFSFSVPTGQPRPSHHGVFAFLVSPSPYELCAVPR
For series [14], the system named is Plasma. In words: Drug metabolism in CD1 mouse plasma assessed as monoacylglycerol conjugate formation at 6 mg/kg, ip dosed once daily for 3 days followed by dosing of 1:1 mixtures of 2-(2-(Carboxy-13C)ethyl)-4-methyl-5-propylfuran-3-carboxylic-2-13C Acid and test compound on day 4 and 5 measured 1 hr post dose on day 5 by HPLC-MS analysis. The format is ADME, organism-based. To be noted: in vivo. Put shortly: as §2

Series [15] concerns Plasma. Description: Drug metabolism in CD1 mouse plasma assessed as diacylglycerol conjugate formation at 6 mg/kg, ip dosed once daily for 3 days followed by dosing of 1:1 mixtures of 2-(2-Carboxyethyl)-4-methyl-5-propyl-(3-13C-furan)-3-13Ccarboxylateand test compound on day 4 and 5 measured 1 hr post dose on day 5 by HPLC-MS analysis. In kind it is ADME, organism-based. To be noted: in vivo. An outline of the steps:
as §2

Series [16] is described as follows: Drug metabolism in CD1 mouse adipose assessed as glycerol conjugate formation at 6 mg/kg, ip dosed once daily for 3 days followed by dosing of 1:1 mixtures of 2-(2-Carboxyethyl)-4-methyl-5-(1-propyl-1-13C)furan-3-carboxylic Acid and test compound on day 4 and 5 measured 1 hr post dose on day 5 by HPLC-MS analysis. In kind it is ADME, organism-based, Adipose tissue. The settings on record: in vivo. Put shortly: as §1

In series [17] the test system is Liver. Description: Drug metabolism in CD1 mouse liver assessed as monoacylglycerol conjugate formation at 6 mg/kg, ip dosed once daily for 3 days followed by dosing of 1:1 mixtures of 2-(2-Carboxyethyl)-4-methyl-5-(1-propyl-1-13C)furan-3-carboxylic Acid and test compound on day 4 and 5 measured 1 hr post dose on day 5 by HPLC-MS analysis. In kind it is ADME, organism-based. The settings on record: in vivo. Put shortly: as §1

The nature of series [18]: Effect on insulin content in glucose-stimulated mouse pancreatic islet at 200 uM incubated for 24 hrs followed by glucose stimulation for 20 mins by HTRF assay. The format is ADME, cell-based. An outline of the steps: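 Mouse islets treated with compounds at 200 µM. Insulin secretion was then measured under low- and high-glucose GSIS conditions and under KCl stimulation, and intracellular insulin content was measured. Mean of n = 4-5 experiments with SEM.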
A general note: In TR-FRET formats the signal depends on donor and acceptor labels being close together.

A short description of series [19]: Drug excretion in human urine assessed as CMPF formation. In kind it is ADME.

Turning to `CCCc1oc(CCC(=O)O)c(C(=O)O)c1C`, the Drug metabolism result in [1] is “Metabolite_Notdetected”; in series [2] it was “Metabolite_Notdetected”; in series [3] it was “Metabolite_Detected”; in [4], “Metabolite_Notdetected”; in series [5] it was “Metabolite_Notdetected”; in [6], “Metabolite_Notdetected”. Moreover, the Drug metabolism entry is “Metabolite_Notdetected” in series [7]; “Metabolite_Notdetected” in [9]; “Metabolite_Notdetected” in series [10]; “Metabolite_Detected” in [11]; “Metabolite_Detected” in [12]; “Metabolite_Notdetected” in series [14]. Also, the Drug metabolism entry in series [15], in series [16] and in [17] was “Metabolite_Notdetected” in each case. The inhibition at 0.05 h, 10 µM in series [8] and in series [13] was 0% in each case. In addition, the Activity result in [18] is “Non-Toxic”. In addition, the Drug excretion in series [19] lay in the range of 1 to 5 mg/day.
